Source: ChEMBL document CHEMBL1153591, “Exploring bis-(indolyl)methane moiety as an alternative and innovative CAP group in the design of histone deacetylase (HDAC) inhibitors” (Bioorg Med Chem Lett, 2009)

Key:
NCI-H460 = assay: Cytotoxicity against human H460 cells after 24 hrs by sulforhodamine B assay; type: functional, cell-based; settings: NCI-H460, 24 h
HCT-116 = assay: Cytotoxicity against human HCT116 cells after 24 hrs by sulforhodamine B assay; type: functional, cell-based; settings: HCT-116, 24 h
Histone deacetylase 9 = Histone deacetylase 9 (Homo sapiens, UniProt Q9UKV0); assay: Inhibition of human HDAC9 by fluorimetry
Summary of the method: (§1)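 Each purified single HDAC isoform incubated with fluorogenic substrate, a p53 fragment (residues […], Arg-His-Lys-Lys(Ac)) carrying an ε-acetylated lysine; deacetylation releases fluorophore, read by fluorimeter. Compounds tested as 10 doses, 1:3 serial dilution starting from 50 µM solution. IC50 from dose-response inhibition curves; trichostatin A as reference compound.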

Histone deacetylase 1 = Histone deacetylase 1 (Homo sapiens, UniProt Q13547); assay: Inhibition of human HDAC1 by fluorimetry; summary of the method: as §1
Histone deacetylase 2 = Histone deacetylase 2 (Homo sapiens, UniProt Q92769); assay: Inhibition of human HDAC2 by fluorimetry; summary of the method: as §1
Histone deacetylase 3 = Histone deacetylase 3 (Homo sapiens, UniProt O15379); assay: Inhibition of human HDAC3 by fluorimetry; summary of the method: as §1
[1] = target: T1, Polyamine deacetylase HDAC10 (Homo sapiens, UniProt Q969S8); assay: Inhibition of human HDAC10 by fluorimetry; summary of the method: as §1
T1 sequence (Q969S8 whole entry): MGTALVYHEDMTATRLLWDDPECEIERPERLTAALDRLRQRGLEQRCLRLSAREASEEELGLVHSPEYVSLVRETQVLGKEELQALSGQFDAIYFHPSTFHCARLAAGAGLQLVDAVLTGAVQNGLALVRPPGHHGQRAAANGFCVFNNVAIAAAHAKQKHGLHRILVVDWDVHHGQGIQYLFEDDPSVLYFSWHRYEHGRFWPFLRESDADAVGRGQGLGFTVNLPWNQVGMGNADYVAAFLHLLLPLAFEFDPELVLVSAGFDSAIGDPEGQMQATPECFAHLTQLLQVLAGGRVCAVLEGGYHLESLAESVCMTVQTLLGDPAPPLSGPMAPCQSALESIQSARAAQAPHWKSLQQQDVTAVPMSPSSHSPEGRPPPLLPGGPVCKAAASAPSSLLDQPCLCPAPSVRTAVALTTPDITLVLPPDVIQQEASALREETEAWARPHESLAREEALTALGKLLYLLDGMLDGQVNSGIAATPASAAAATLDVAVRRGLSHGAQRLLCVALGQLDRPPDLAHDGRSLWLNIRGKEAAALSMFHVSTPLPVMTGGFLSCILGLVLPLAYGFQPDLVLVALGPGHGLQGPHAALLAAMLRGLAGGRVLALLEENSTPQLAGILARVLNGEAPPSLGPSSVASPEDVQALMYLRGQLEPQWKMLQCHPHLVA

Histone deacetylase 11 = target: T2, Histone deacetylase 11 (Homo sapiens, UniProt Q96DB2); assay: Inhibition of human HDAC11 by fluorimetry; summary of the method: as §1
T2 sequence (Q96DB2 whole entry): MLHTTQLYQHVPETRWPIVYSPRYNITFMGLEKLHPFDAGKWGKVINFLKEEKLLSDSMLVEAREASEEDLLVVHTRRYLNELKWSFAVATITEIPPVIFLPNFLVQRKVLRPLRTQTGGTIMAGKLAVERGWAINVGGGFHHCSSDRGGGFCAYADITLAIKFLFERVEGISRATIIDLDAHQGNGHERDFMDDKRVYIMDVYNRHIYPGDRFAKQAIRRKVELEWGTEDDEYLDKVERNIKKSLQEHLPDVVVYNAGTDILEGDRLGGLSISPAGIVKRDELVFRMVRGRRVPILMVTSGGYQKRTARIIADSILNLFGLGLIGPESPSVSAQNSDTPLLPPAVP

Histone deacetylase 5 = Histone deacetylase 5 (Homo sapiens, UniProt Q9UQL6); assay: Inhibition of human HDAC5 by fluorimetry; summary of the method: as §1
Histone deacetylase 8 = target: T3, Histone deacetylase 8 (Homo sapiens, UniProt Q9BY41); assay: Inhibition of human HDAC8 by fluorimetry; summary of the method: as §1
T3 sequence (Q9BY41 whole entry): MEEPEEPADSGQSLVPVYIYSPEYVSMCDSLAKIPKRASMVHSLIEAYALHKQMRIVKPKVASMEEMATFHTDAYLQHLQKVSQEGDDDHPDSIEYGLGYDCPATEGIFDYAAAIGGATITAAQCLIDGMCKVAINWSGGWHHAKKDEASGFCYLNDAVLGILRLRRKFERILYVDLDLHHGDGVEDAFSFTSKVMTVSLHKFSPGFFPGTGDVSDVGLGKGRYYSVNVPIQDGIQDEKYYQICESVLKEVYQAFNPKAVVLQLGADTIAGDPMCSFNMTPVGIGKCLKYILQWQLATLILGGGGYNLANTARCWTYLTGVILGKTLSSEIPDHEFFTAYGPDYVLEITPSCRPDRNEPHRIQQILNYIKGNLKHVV

Histone deacetylase 4 = Histone deacetylase 4 (Homo sapiens, UniProt P56524); assay: Inhibition of human HDAC4 by fluorimetry; summary of the method: as §1
[2] = target: T4, Protein deacetylase HDAC6 (Homo sapiens, UniProt Q9UBN7); assay: Inhibition of human HDAC6 by fluorimetry; summary of the method: as §1
T4 sequence (Q9UBN7 whole entry): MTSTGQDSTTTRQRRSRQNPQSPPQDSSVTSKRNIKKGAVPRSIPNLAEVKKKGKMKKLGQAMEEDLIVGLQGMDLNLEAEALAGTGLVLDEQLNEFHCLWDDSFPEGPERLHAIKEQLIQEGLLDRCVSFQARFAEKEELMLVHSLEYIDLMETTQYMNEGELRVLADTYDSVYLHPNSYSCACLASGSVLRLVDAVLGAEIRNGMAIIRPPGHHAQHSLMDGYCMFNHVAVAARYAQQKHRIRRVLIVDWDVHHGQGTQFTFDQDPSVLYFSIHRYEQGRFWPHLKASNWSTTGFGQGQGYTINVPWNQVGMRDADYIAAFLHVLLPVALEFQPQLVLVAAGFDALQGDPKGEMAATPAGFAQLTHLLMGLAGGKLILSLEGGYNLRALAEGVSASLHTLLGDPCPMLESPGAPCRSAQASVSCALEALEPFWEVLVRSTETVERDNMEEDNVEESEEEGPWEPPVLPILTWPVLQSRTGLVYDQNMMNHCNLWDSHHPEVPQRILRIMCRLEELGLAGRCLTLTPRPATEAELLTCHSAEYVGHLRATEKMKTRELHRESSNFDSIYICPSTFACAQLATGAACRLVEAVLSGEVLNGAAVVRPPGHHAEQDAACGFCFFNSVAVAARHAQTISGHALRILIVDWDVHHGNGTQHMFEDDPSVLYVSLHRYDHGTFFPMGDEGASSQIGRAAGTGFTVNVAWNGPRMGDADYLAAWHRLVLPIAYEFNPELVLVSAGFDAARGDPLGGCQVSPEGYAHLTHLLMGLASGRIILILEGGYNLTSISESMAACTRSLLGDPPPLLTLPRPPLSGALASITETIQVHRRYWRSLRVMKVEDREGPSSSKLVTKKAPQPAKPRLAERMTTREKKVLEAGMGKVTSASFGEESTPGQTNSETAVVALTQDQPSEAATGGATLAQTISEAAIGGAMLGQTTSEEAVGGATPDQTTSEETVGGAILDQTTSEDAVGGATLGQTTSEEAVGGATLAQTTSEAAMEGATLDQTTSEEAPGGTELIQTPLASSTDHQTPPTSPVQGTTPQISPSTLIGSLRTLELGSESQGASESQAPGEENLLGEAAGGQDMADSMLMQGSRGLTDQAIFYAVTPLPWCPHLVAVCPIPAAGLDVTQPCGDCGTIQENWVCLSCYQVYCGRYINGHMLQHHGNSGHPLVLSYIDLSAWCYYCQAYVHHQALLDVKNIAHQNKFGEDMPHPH

Histone deacetylase 7 = target: T5, Histone deacetylase 7 (Homo sapiens, UniProt Q8WUI4); assay: Inhibition of human HDAC7 by fluorimetry
T5 sequence (Q8WUI4 whole entry): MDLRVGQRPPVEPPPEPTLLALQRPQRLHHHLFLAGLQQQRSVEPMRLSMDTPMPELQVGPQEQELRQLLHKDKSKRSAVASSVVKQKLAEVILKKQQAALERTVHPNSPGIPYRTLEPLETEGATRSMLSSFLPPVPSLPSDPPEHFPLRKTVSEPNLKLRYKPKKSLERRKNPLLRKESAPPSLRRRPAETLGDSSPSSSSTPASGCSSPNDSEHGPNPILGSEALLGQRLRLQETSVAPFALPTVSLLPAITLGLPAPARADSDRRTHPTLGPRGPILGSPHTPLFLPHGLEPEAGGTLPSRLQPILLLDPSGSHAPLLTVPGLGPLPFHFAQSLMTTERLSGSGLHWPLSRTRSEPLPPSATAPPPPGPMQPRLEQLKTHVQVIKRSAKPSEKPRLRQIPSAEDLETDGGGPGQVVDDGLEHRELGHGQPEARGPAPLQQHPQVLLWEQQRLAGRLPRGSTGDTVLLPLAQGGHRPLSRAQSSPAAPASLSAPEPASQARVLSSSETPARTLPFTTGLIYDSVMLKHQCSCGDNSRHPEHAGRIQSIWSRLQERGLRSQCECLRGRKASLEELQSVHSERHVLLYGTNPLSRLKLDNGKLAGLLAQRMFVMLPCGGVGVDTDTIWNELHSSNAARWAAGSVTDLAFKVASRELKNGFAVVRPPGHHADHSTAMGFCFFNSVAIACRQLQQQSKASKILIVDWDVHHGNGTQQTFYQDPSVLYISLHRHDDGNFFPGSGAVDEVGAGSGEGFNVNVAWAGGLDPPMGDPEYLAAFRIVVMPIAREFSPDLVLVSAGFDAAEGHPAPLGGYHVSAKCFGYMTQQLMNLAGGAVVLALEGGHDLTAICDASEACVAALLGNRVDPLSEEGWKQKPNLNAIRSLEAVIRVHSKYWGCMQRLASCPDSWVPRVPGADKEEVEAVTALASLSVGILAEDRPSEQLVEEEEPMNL

Histone deacetylase 4, sequence (P56524 whole entry): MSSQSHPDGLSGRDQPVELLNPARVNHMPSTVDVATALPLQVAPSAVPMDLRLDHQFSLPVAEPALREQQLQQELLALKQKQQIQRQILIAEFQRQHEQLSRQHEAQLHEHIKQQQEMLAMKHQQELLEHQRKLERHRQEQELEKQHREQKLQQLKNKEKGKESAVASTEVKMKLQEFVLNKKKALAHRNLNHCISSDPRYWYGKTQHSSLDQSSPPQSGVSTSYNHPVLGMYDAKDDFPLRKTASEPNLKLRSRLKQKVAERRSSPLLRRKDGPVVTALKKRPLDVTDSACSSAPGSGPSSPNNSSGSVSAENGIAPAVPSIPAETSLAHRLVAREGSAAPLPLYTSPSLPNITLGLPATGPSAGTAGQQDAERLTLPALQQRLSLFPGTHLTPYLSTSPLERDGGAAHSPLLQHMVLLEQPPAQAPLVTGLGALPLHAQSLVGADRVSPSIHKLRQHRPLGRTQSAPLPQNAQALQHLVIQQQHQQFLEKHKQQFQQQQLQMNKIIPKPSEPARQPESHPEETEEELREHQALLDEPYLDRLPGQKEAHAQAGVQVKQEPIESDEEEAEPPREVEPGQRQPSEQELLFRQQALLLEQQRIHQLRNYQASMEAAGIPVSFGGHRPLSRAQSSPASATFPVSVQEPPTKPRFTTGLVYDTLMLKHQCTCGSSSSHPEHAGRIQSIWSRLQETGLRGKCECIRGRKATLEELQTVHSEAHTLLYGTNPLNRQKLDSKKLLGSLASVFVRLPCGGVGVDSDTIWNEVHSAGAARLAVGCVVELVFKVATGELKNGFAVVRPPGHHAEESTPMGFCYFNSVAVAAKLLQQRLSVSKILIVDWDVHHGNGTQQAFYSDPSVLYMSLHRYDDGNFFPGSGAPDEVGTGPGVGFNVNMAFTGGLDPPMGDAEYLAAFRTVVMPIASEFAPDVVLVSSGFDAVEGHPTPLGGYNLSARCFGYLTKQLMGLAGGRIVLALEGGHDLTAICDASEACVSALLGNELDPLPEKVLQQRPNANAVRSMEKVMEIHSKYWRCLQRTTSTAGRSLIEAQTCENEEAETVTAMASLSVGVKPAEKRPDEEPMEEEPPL
Histone deacetylase 3, sequence (O15379 whole entry): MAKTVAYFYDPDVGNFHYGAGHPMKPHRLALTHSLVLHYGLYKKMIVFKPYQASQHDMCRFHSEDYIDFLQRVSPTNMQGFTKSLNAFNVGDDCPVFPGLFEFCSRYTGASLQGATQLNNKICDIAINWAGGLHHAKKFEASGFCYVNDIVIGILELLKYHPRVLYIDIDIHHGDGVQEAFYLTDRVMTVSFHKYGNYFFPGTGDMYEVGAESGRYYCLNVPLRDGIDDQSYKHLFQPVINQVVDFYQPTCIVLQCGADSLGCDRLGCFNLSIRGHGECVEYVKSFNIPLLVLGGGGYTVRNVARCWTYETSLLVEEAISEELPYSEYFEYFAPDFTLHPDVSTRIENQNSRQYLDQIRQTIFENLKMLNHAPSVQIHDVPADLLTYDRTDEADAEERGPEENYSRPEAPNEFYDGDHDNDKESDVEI
Histone deacetylase 5, sequence (Q9UQL6 whole entry): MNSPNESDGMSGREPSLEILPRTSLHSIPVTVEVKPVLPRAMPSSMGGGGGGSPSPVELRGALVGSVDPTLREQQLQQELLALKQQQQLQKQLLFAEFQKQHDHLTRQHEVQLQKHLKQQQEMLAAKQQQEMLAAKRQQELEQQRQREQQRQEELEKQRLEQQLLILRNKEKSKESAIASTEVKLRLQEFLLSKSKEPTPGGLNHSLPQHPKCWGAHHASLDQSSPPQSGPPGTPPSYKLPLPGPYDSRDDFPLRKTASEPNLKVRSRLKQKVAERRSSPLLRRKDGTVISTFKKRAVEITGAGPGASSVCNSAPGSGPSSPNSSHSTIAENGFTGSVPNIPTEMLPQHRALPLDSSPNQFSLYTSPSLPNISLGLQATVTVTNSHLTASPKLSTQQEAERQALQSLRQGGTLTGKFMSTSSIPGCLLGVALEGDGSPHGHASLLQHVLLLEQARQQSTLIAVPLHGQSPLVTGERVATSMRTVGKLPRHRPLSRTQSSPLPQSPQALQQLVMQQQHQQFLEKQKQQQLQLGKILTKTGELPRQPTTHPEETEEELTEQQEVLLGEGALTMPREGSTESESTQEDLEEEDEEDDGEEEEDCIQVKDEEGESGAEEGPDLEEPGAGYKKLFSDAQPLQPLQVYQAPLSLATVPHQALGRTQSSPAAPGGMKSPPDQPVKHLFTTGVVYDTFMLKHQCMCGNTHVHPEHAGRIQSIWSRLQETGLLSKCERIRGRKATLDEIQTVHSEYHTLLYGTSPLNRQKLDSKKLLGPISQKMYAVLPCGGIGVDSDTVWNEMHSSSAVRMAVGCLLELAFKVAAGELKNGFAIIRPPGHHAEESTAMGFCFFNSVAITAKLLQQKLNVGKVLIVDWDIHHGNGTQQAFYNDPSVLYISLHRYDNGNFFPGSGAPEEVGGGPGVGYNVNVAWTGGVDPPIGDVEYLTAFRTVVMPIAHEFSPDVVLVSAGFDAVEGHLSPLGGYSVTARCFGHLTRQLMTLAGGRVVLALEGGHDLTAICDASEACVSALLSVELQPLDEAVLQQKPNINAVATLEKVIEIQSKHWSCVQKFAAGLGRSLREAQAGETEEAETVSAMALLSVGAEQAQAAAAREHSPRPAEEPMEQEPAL
Histone deacetylase 2, sequence (Q92769 whole entry): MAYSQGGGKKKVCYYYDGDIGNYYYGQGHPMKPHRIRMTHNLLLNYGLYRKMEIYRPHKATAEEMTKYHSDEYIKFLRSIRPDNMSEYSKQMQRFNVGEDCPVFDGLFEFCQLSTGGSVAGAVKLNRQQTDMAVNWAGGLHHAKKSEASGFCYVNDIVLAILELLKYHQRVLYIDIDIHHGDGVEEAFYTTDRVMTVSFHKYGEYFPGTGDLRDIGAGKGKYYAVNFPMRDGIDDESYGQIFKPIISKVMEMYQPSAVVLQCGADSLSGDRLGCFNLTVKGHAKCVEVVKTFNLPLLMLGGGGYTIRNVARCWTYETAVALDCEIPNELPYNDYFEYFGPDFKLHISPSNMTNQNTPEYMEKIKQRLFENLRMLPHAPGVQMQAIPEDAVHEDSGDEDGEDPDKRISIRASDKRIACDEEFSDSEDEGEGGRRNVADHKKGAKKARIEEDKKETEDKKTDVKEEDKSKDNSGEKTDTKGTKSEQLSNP
Histone deacetylase 1, sequence (Q13547 whole entry): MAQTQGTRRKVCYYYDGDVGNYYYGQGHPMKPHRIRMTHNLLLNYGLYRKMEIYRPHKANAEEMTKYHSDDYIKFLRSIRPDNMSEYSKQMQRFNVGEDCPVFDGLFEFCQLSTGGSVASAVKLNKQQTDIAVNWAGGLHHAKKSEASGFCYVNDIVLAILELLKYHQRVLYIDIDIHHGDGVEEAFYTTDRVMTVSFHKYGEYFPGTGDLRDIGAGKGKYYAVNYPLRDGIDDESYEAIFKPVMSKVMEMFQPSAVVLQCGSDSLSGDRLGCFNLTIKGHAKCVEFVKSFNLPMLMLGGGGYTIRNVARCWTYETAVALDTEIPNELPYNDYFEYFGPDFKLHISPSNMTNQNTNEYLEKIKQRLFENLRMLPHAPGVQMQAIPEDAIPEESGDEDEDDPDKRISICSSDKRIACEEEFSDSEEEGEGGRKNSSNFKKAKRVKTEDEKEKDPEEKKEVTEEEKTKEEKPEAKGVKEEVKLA
Histone deacetylase 9, sequence (Q9UKV0 whole entry, the tested form may be a part, canonical isoform): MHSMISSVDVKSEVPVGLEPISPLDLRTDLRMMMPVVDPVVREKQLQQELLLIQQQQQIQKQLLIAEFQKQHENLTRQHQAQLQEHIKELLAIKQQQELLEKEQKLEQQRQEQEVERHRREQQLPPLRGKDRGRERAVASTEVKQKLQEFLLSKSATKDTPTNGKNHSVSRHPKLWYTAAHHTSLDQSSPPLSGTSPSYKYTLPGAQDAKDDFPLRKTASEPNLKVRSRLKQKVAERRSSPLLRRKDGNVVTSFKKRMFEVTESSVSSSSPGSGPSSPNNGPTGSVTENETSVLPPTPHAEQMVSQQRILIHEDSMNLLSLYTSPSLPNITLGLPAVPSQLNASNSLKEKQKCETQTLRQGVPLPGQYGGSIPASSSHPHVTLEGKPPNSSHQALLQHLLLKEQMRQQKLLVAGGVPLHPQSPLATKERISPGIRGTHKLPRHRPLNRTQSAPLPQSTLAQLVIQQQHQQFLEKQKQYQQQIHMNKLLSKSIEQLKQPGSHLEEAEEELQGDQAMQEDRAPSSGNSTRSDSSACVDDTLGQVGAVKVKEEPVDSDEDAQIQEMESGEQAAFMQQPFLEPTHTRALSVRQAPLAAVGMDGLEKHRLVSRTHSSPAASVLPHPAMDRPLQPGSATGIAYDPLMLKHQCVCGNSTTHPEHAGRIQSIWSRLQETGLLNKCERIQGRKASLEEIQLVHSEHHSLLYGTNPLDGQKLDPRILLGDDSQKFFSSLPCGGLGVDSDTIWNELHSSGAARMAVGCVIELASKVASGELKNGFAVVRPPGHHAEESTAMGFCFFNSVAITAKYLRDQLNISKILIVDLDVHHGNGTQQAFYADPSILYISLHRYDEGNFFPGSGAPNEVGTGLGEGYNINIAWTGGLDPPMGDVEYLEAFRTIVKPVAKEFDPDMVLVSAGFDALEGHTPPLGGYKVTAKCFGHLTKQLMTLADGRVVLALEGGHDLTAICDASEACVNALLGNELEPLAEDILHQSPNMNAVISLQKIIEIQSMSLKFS

IC50 (Histone deacetylase 9) [µM] | IC50 (Histone deacetylase 1) [µM] | IC50 (Histone deacetylase 2) [µM] | IC50 (Histone deacetylase 3) [µM] | IC50 [1] [µM] | IC50 (Histone deacetylase 11) [µM] | IC50 (Histone deacetylase 5) [µM] | IC50 (Histone deacetylase 8) [µM] | IC50 (Histone deacetylase 4) [µM] | IC50 [2] [µM] | IC50 (Histone deacetylase 7) [µM] | Structure (SMILES) | IC50 (NCI-H460) [µM] | IC50 (HCT-116) [µM]
 |  |  |  |  |  |  |  |  |  |  | Cc1[nH]c2ccccc2c1C(CCCCCC(=O)NO)c1c(C)[nH]c2ccccc12 | 4.3 | 3.2
 |  |  |  |  |  |  |  |  |  |  | O=C(CCCCCCC(c1c[nH]c2ccccc12)c1c[nH]c2ccccc12)NO | 2.7 | 3.5
 |  |  |  |  |  |  |  |  |  |  | Cc1ccc2[nH]cc(C(CCCCCC(=O)NO)c3c[nH]c4ccc(C)cc34)c2c1 | 0.51 | 0.27
3.3 | 4.8 | 3.9 | 0.44 | 4.7 | 0.41 | 4.9 | 0.73 | 4.8 | 4.9 | 4.2 | O=C(/C=C/c1ccc(C(c2c[nH]c3ccccc23)c2c[nH]c3ccccc23)cc1)NO | 2.6 | 2.6
 |  |  |  |  |  |  |  |  |  |  | CCc1cccc2c(C(CCCCCC(=O)NO)c3c[nH]c4c(CC)cccc34)c[nH]c12 | 4.8 | 3.5
 |  |  |  |  |  |  |  |  |  |  | CN(O)C(=O)CCCCCC(c1cn(C)c2ccccc12)c1cn(C)c2ccccc12 | > 20 | > 20
0.64 | 0.73 | 2 | 0.35 | 0.87 | 0.43 | 0.59 | 0.24 | 1.3 | 0.006 |  | O=C(CCCCCC(c1c[nH]c2ccccc12)c1c[nH]c2ccccc12)NO | 1.2 | 0.6
50 | 21 | 1.1 | 0.26 | 73 | 5.8 | 28 | 74 | 150 |  |  | Nc1ccccc1NC(=O)CCCCCC(c1c[nH]c2ccccc12)c1c[nH]c2ccccc12 | > 20 | 16.5
 |  |  |  |  |  |  |  |  |  |  | O=C(CCCCCC(c1cc2ccccc2[nH]1)c1c[nH]c2ccccc12)NO (stereo not given) | 0.82 | 0.84
 |  |  |  |  |  |  |  |  |  |  | CN(O)C(=O)CCCCCC(c1c[nH]c2ccccc12)c1c[nH]c2ccccc12 | > 20 | > 20
